Common to all, as to type: functional
One test relates to Pseudomonas aeruginosa. Kind of test: Antibacterial activity against Pseudomonas aeruginosa by twofold serial dilution technique.
The nature of test [1]: Antibacterial activity against Eberthella typhosa by twofold serial dilution technique.
For a further test, the system named is Candida. Kind of test: Antifungal activity against Candida mycoderma by twofold serial dilution technique. An outline of the steps:
(§1)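 Two-fold serial dilution MIC in 96-well microtest plates. Test compounds from DMSO stocks, with fluconazole as reference. MIC read as the first well showing about 80% growth reduction versus the drug-free well.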

A further test deals with Escherichia coli. Kind of test: Antibacterial activity against Escherichia coli JM 109 by twofold serial dilution technique.
The next test deals with Bacillus subtilis. Kind of test: Antibacterial activity against Bacillus subtilis ATCC 6633 by twofold serial dilution technique.
Test [2] concerns Staphylococcus aureus. Description: Antibacterial activity against methicillin-resistant Staphylococcus aureus N315 by twofold serial dilution technique. An outline of the steps:
(§2)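 MIC by two-fold broth dilution in 96-well plates following NCCLS. Compounds were dissolved in DMSO as stock, then diluted in Mueller-Hinton broth to 512 down to 0.5. Inoculum was bacterial suspension adjusted with sterile saline to 1 ×10⁵ CFU. Plates were incubated 37 °C for 24 h, with a DMSO-supplemented medium control at matching dilutions. Chloramphenicol was the reference.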

The test system of the next test is Shigella dysenteriae. Description: Antibacterial activity against Shigella dysenteriae by twofold serial dilution technique. Summed up:
as §2

In another test the test system is Candida albicans. Description: Antifungal activity against Candida albicans ATCC 76615 by twofold serial dilution technique. An outline of the steps:
as §1

The test system of test [3] is Staphylococcus aureus. Kind of test: Antibacterial activity against Staphylococcus aureus ATCC 25923 by twofold serial dilution technique.

For 18 molecules, MIC results are on record in ChEMBL document CHEMBL1250506, “Synthesis of novel sulfanilamide-derived 1,2,3-triazoles and their evaluation for antibacterial and antifungal activities” (2010).

≈ marks a conversion by molar mass, not a printed value.

Turning to `CCCCCCCCCCCCCCCCn1cc(CNS(=O)(=O)c2ccc(N)cc2)nn1`, the MIC against Pseudomonas aeruginosa was 64 µg/mL (≈ 134 µM); in [1] it was 128 µg/mL (≈ 268 µM); against Candida, more than 512 µg/mL; with Escherichia coli, 256 µg/mL (≈ 536 µM); with Bacillus subtilis, 256 µg/mL (≈ 536 µM); in the test with Staphylococcus aureus [2], 512 µg/mL (≈ 1070 µM). The MIC is 128 µg/mL (≈ 268 µM) against Shigella dysenteriae, more than 512 µg/mL with Candida albicans and 256 µg/mL (≈ 536 µM) with Staphylococcus aureus [3].
Consider `OC(Cn1cncn1)(Cn1cncn1)c1ccc(F)cc1F` [FLUCONAZOLE], for which the figures for the minimal inhibitory concentration (MIC) against Candida and against Candida albicans were 4 µg/mL (≈ 13.1 µM) and 0.5 µg/mL (≈ 1.63 µM), respectively.
`Nc1ccc(S(=O)(=O)NCc2cn(Cc3ccc(Cl)cc3)nn2)cc1`: the MIC in the test on Pseudomonas aeruginosa was more than 512 µg/mL; in test [1], 512 µg/mL (≈ 1360 µM); with Candida it was more than 512 µg/mL; in the test on Escherichia coli, more than 512 µg/mL; with Bacillus subtilis it was more than 512 µg/mL; with Staphylococcus aureus [2], more than 512 µg/mL. Further, the results for the MIC in the test with Shigella dysenteriae, against Candida albicans and against Staphylococcus aureus [3] were more than 512 µg/mL, more than 512 µg/mL and 512 µg/mL (≈ 1360 µM), respectively.
Turning to `CCCCCCCCCCn1cc(CNS(=O)(=O)c2ccc(N)cc2)nn1`, the MIC was 64 µg/mL (≈ 163 µM) with Pseudomonas aeruginosa; 128 µg/mL (≈ 325 µM) in test [1]; more than 512 µg/mL against Candida; 512 µg/mL (≈ 1300 µM) with Escherichia coli; 64 µg/mL (≈ 163 µM) in the test with Bacillus subtilis; 512 µg/mL (≈ 1300 µM) against Staphylococcus aureus [2]. Besides, the MIC is 128 µg/mL (≈ 325 µM) against Shigella dysenteriae, more than 512 µg/mL against Candida albicans and 256 µg/mL (≈ 650 µM) against Staphylococcus aureus [3].
`CCCCCCCCn1cc(CNS(=O)(=O)c2ccc(N)cc2)nn1`: the MIC with Pseudomonas aeruginosa was determined as 128 µg/mL (≈ 350 µM); in test [1], 256 µg/mL (≈ 700 µM); against Candida it was 512 µg/mL (≈ 1400 µM); in the test on Escherichia coli, 512 µg/mL (≈ 1400 µM); against Bacillus subtilis, 256 µg/mL (≈ 700 µM); against Staphylococcus aureus [2], 512 µg/mL (≈ 1400 µM). The MIC was 256 µg/mL (≈ 700 µM) in the test with Shigella dysenteriae, more than 512 µg/mL in the test on Candida albicans and more than 512 µg/mL in the test with Staphylococcus aureus [3].
Take `Nc1ccc(S(=O)(=O)NCc2cn(Cc3ccccc3)nn2)cc1`: the minimal inhibitory concentration (MIC) is 512 µg/mL (≈ 1490 µM) in the test with Pseudomonas aeruginosa; 512 µg/mL (≈ 1490 µM) in test [1]; more than 512 µg/mL with Candida; more than 512 µg/mL against Escherichia coli; more than 512 µg/mL with Bacillus subtilis; 256 µg/mL (≈ 745 µM) in the test on Staphylococcus aureus [2]. The results for the minimal inhibitory concentration (MIC) with Shigella dysenteriae, against Candida albicans and against Staphylococcus aureus [3] were 512 µg/mL (≈ 1490 µM), more than 512 µg/mL and 512 µg/mL (≈ 1490 µM), respectively.
`Nc1ccc(S(=O)(=O)NCc2cn(Cc3ccccc3Cl)nn2)cc1`: the minimal inhibitory concentration (MIC) against Pseudomonas aeruginosa was 512 µg/mL (≈ 1360 µM); in test [1], more than 512 µg/mL; in the test on Candida, more than 512 µg/mL; against Escherichia coli, more than 512 µg/mL; in the test on Bacillus subtilis, more than 512 µg/mL; in the test on Staphylococcus aureus [2], more than 512 µg/mL. Moreover, the minimal inhibitory concentration (MIC) with Shigella dysenteriae was 512 µg/mL (≈ 1360 µM); in the test on Candida albicans, more than 512 µg/mL; against Staphylococcus aureus [3], more than 512 µg/mL.
As to `CCCCCCCCCCCCn1cc(CNS(=O)(=O)c2ccc(N)cc2)nn1`, the minimal inhibitory concentration (MIC) was 32 µg/mL (≈ 75.9 µM) in the test with Pseudomonas aeruginosa; 64 µg/mL (≈ 152 µM) in [1]; 256 µg/mL (≈ 607 µM) with Candida; 64 µg/mL (≈ 152 µM) against Escherichia coli; 128 µg/mL (≈ 304 µM) with Bacillus subtilis; 128 µg/mL (≈ 304 µM) against Staphylococcus aureus [2]. The MIC against Shigella dysenteriae is 32 µg/mL (≈ 75.9 µM); against Candida albicans, 512 µg/mL (≈ 1210 µM); in the test on Staphylococcus aureus [3], 128 µg/mL (≈ 304 µM).
Consider `CCCCCCn1cc(CNS(=O)(=O)c2ccc(N)cc2)nn1`, for which the MIC is 256 µg/mL (≈ 759 µM) against Pseudomonas aeruginosa; more than 512 µg/mL in test [1]; more than 512 µg/mL with Candida; more than 512 µg/mL in the test with Escherichia coli; 256 µg/mL (≈ 759 µM) against Bacillus subtilis; 512 µg/mL (≈ 1520 µM) against Staphylococcus aureus [2]. Moreover, the MIC was 256 µg/mL (≈ 759 µM) against Shigella dysenteriae, more than 512 µg/mL against Candida albicans and 512 µg/mL (≈ 1520 µM) against Staphylococcus aureus [3].
With `Nc1ccc(S(=O)(=O)NCc2cn(Cc3ccc([N+](=O)[O-])cc3)nn2)cc1`, the minimal inhibitory concentration (MIC) against Pseudomonas aeruginosa was more than 512 µg/mL; in test [1], more than 512 µg/mL; with Candida, more than 512 µg/mL; in the test with Escherichia coli, more than 512 µg/mL; against Bacillus subtilis it was 256 µg/mL (≈ 659 µM); in the test on Staphylococcus aureus [2], 256 µg/mL (≈ 659 µM). The MIC in the test on Shigella dysenteriae, against Candida albicans and against Staphylococcus aureus [3] was more than 512 µg/mL throughout.
Take `Cc1cccc(Cn2cc(CNS(=O)(=O)c3ccc(N)cc3)nn2)c1`: the MIC is more than 512 µg/mL with Pseudomonas aeruginosa; 512 µg/mL (≈ 1430 µM) in [1]; more than 512 µg/mL in the test on Candida; more than 512 µg/mL with Escherichia coli; 512 µg/mL (≈ 1430 µM) in the test on Bacillus subtilis; more than 512 µg/mL against Staphylococcus aureus [2]. Further, the MIC with Shigella dysenteriae, against Candida albicans and with Staphylococcus aureus [3] was more than 512 µg/mL each time.
As for `Nc1ccc(S(=O)(=O)NCc2cn(Cc3ccc(F)cc3F)nn2)cc1`, the minimal inhibitory concentration (MIC) amounted to 16 µg/mL (≈ 42.2 µM) in the test on Pseudomonas aeruginosa; 128 µg/mL (≈ 337 µM) in test [1]; 512 µg/mL (≈ 1350 µM) with Candida; 128 µg/mL (≈ 337 µM) with Escherichia coli; 128 µg/mL (≈ 337 µM) in the test with Bacillus subtilis; 128 µg/mL (≈ 337 µM) in the test on Staphylococcus aureus [2]. The minimum inhibitory concentration (MIC) with Shigella dysenteriae is 16 µg/mL (≈ 42.2 µM); against Candida albicans, 256 µg/mL (≈ 675 µM); in the test with Staphylococcus aureus [3], 64 µg/mL (≈ 169 µM).
As for `C#CCNS(=O)(=O)c1ccc(N)cc1`, the MIC (in the test with Pseudomonas aeruginosa; in test [1]; in the test with Candida; with Escherichia coli; against Bacillus subtilis; in the test with Staphylococcus aureus [2]) was more than 512 µg/mL in each case. Moreover, the minimum inhibitory concentration (MIC) against Shigella dysenteriae, in the test with Candida albicans and against Staphylococcus aureus [3] was more than 512 µg/mL each time.
Turning to `O=C(N[C@H](CO)[C@H](O)c1ccc([N+](=O)[O-])cc1)C(Cl)Cl` [CHLORAMPHENICOL], the minimum inhibitory concentration (MIC) amounted to 8 µg/mL (≈ 24.8 µM) against Pseudomonas aeruginosa; 2 µg/mL (≈ 6.19 µM) in [1]; 4 µg/mL (≈ 12.4 µM) in the test with Escherichia coli; 2 µg/mL (≈ 6.19 µM) in the test with Bacillus subtilis; 2 µg/mL (≈ 6.19 µM) in the test on Staphylococcus aureus [2]; 4 µg/mL (≈ 12.4 µM) in the test on Shigella dysenteriae. This molecule displayed an MIC with Staphylococcus aureus [3] of 4 µg/mL (≈ 12.4 µM).
Consider `CCCCCn1cc(CNS(=O)(=O)c2ccc(N)cc2)nn1`, for which the MIC against Pseudomonas aeruginosa was 512 µg/mL (≈ 1580 µM); in [1] it was 512 µg/mL (≈ 1580 µM); in the test with Candida it was more than 512 µg/mL; against Escherichia coli it was more than 512 µg/mL; with Bacillus subtilis, more than 512 µg/mL; in the test with Staphylococcus aureus [2], more than 512 µg/mL. The MIC is 512 µg/mL (≈ 1580 µM) in the test with Shigella dysenteriae, more than 512 µg/mL with Candida albicans and more than 512 µg/mL in the test on Staphylococcus aureus [3].
Take `Nc1ccc(S(=O)(=O)NCc2cn(Cc3ccc(F)cc3)nn2)cc1`: the minimal inhibitory concentration (MIC) against Pseudomonas aeruginosa was 128 µg/mL (≈ 354 µM); in [1], 256 µg/mL (≈ 708 µM); in the test with Candida, more than 512 µg/mL; against Escherichia coli it was 256 µg/mL (≈ 708 µM); against Bacillus subtilis, more than 512 µg/mL; in the test with Staphylococcus aureus [2], more than 512 µg/mL. In addition, the minimum inhibitory concentration (MIC) in the test with Shigella dysenteriae is 128 µg/mL (≈ 354 µM); in the test on Candida albicans, more than 512 µg/mL; in the test with Staphylococcus aureus [3], 128 µg/mL (≈ 354 µM).
As for `Nc1ccc(S(=O)(=O)NCc2cn(Cc3cccc(Cl)c3)nn2)cc1`, the minimum inhibitory concentration (MIC) against Pseudomonas aeruginosa is 512 µg/mL (≈ 1360 µM); in test [1], 256 µg/mL (≈ 678 µM); against Candida, more than 512 µg/mL; against Escherichia coli, more than 512 µg/mL; with Bacillus subtilis, more than 512 µg/mL; in the test with Staphylococcus aureus [2], 256 µg/mL (≈ 678 µM). Further, the MIC in the test with Shigella dysenteriae was more than 512 µg/mL; against Candida albicans, more than 512 µg/mL; in the test on Staphylococcus aureus [3], 512 µg/mL (≈ 1360 µM).
As to `Nc1ccc(S(=O)(=O)NCc2cn(Cc3ccc(Cl)cc3Cl)nn2)cc1`, the minimal inhibitory concentration (MIC) against Pseudomonas aeruginosa came to 64 µg/mL (≈ 155 µM); in test [1], 128 µg/mL (≈ 310 µM); with Candida, 512 µg/mL (≈ 1240 µM); with Escherichia coli it was 128 µg/mL (≈ 310 µM); against Bacillus subtilis, 128 µg/mL (≈ 310 µM); against Staphylococcus aureus [2], 128 µg/mL (≈ 310 µM). Moreover, the MIC against Shigella dysenteriae is 32 µg/mL (≈ 77.6 µM); against Candida albicans, 512 µg/mL (≈ 1240 µM); in the test with Staphylococcus aureus [3], 64 µg/mL (≈ 155 µM).

As a reminder, the MIC is the smallest concentration in the dilution series that meets the test's criterion for growth inhibition. Read a high MIC as a less susceptible organism.
